# Results taken from ChEMBL document CHEMBL2086296, “Synthesis of novel quinoline-2-one based chalcones of potential anti-tumor activity” (Eur J Med Chem, 2012).
# Assays:
# ACHN = experiment: Cytotoxicity against human ACHN cells after 24 hrs by SRB assay; type: cell-based
# How it was run: (§1)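 NCI 60-cell screen. Cells grown in RPMI 1640 with 5% FBS and 2 mM L-glutamine, seeded at 5,000–40,000 cells/well, preincubated 24 h at 37 °C in 5% CO2. Drug stock in DMSO, diluted in medium with gentamicin; five final concentrations, 100, 10, 1.0, 0.1 and […]. Time-zero plates were TCA-fixed. Protein read by SRB staining; GI50, TGI and LC50 taken relative to time-zero.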
# SNB-19 = experiment: Cytotoxicity against human SNB19 cells after 24 hrs by SRB assay; type: functional; conditions: SNB-19, 24 h
# How it was run: (§2)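 NCI 60-cell screen. Cells are grown in RPMI 1640 with 5% FBS and 2 mM L-glutamine and seeded at 5,000–40,000 cells/well according to doubling time. They are preincubated 24 h at 37 °C in 5% CO2, and Tz plates are TCA-fixed at drug addition. Drug stock is in DMSO, diluted in medium with gentamicin, and tested at five concentrations (100, 10, 1.0, 0.1, […]). Protein is read by SRB staining. GI50, TGI and LC50 are derived relative to time-zero and control wells.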
# OVCAR-8 = experiment: Cytotoxicity against human OVCAR8 cells after 24 hrs by SRB assay; type: functional; conditions: OVCAR-8, 24 h
# How it was run: (§3)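 NCI 60-line screen. Cells in RPMI 1640 with 5% FBS and 2 mM L-glutamine, seeded at 5,000–40,000 cells/well by doubling time, then incubated 24 h at 37 °C, 5% CO2 before dosing. Time-zero plates fixed with TCA at drug addition. DMSO stocks diluted in medium with gentamicin to five concentrations, […]. Protein read by SRB staining. GI50, TGI and LC50 derived relative to control and time-zero.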
# MDA-MB-435 [1] = experiment: (§4) Cytotoxicity against human MDA-MB-435 cells after 24 hrs by SRB assay; type: cell-based; conditions: mda-mb-435, 24 h; how it was run: as §1
# A549 = experiment: Cytotoxicity against human A549 cells after 24 hrs by SRB assay; type: cell-based; conditions: a549, 24 h; how it was run: as §1
# OVCAR-3 = experiment: Cytotoxicity against human OVCAR3 cells after 24 hrs by SRB assay; type: cell-based; conditions: ovcar-3, 24 h; how it was run: as §1
# [2] = Cytotoxicity against human Hs 578T cells after 24 hrs by SRB assay; type: cell-based; how it was run: as §1
# SNB-75 = experiment: Cytotoxicity against human SNB75 cells after 24 hrs by SRB assay; type: functional; conditions: SNB-75, 24 h; how it was run: as §2
# SF-539 = experiment: Cytotoxicity against human SF539 cells after 24 hrs by SRB assay; type: functional; conditions: SF-539, 24 h; how it was run: as §3
# SN12C = experiment: Cytotoxicity against human SN12C cells after 24 hrs by SRB assay; type: cell-based
# How it was run: (§5)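 NCI 60-cell-line screen: cells grown in RPMI 1640 with 5% FBS and 2 mM L-glutamine, seeded at 5,000–40,000 cells/well by doubling time, and preincubated 24 h at 37 °C in 5% CO2. Time-zero plates were TCA-fixed. DMSO stocks were diluted in medium with gentamicin to five concentrations (100, 10, 1.0, 0.1, […]). Protein was read by SRB, and GI50, TGI and LC50 were derived against time-zero.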
# MDA-MB-468 = experiment: Cytotoxicity against human MDA-MB-468 cells after 24 hrs by SRB assay; type: functional; conditions: MDA-MB-468, 24 h; how it was run: as §3
# SR = experiment: Cytotoxicity against human SR cells after 24 hrs by SRB assay; type: functional; how it was run: as §2
# NCI-H23 = experiment: Cytotoxicity against human NCI-H23 cells after 24 hrs by SRB assay; type: functional; conditions: NCI-H23, 24 h; how it was run: as §3
# HOP-92 = experiment: Cytotoxicity against human HOP92 cells after 24 hrs by SRB assay; type: cell-based; conditions: hop-92, 24 h; how it was run: as §1
# SW-620 = experiment: Cytotoxicity against human SW620 cells after 24 hrs by SRB assay; type: cell-based; conditions: sw-620, 24 h; how it was run: as §5
# DU-145 = experiment: Cytotoxicity against human DU145 cells after 24 hrs by SRB assay; type: cell-based; conditions: du-145, 24 h; how it was run: as §1
# HT-29 = experiment: Cytotoxicity against human HT-29 cells after 24 hrs by SRB assay; type: functional; conditions: HT-29, 24 h; how it was run: as §3
# SK-MEL-2 [3] = experiment: (§6) Cytotoxicity against human SK-MEL-2 cells after 24 hrs by SRB assay; type: cell-based; conditions: sk-mel-2, 24 h; how it was run: as §1
# MDA-MB-231 = experiment: Cytotoxicity against human MDA-MB-231 cells after 24 hrs by SRB assay; type: functional; conditions: MDA-MB-231, 24 h; how it was run: as §3
# NCI-H460 = experiment: Cytotoxicity against human NCI-H460 cells after 24 hrs by SRB assay; type: functional; conditions: NCI-H460, 24 h; how it was run: as §3
# MOLT-4 = experiment: Cytotoxicity against human MOLT4 cells after 24 hrs by SRB assay; type: cell-based; conditions: molt-4, 24 h; how it was run: as §1
# OVCAR-5 = experiment: Cytotoxicity against human OVCAR5 cells after 24 hrs by SRB assay; type: functional; conditions: OVCAR-5, 24 h; how it was run: as §3
# KM12 = experiment: Cytotoxicity against human KM12 cells after 24 hrs by SRB assay; type: functional; conditions: KM12, 24 h; how it was run: as §3
# RXF 393 = experiment: Cytotoxicity against human RXF393 cells after 24 hrs by SRB assay; type: cell-based; conditions: rxf 393, 24 h; how it was run: as §1
# SK-MEL-5 = experiment: Cytotoxicity against human SK-MEL-5 cells after 24 hrs by SRB assay; type: cell-based; conditions: sk-mel-5, 24 h; how it was run: as §1
# SF-295 = experiment: Cytotoxicity against human SF295 cells after 24 hrs by SRB assay; type: functional; conditions: SF-295, 24 h; how it was run: as §3
# CCRF-CEM = experiment: Cytotoxicity against human CCRF-CEM cells after 24 hrs by SRB assay; type: cell-based; how it was run: as §1
# SK-MEL-2 [4] = experiment: as §6; type: functional; conditions: SK-MEL-2, 24 h; how it was run: as §3
# MDA-MB-435 [5] = experiment: as §4; type: functional; conditions: MDA-MB-435, 24 h; how it was run: as §3
# BT-549 = experiment: Cytotoxicity against human BT549 cells after 24 hrs by SRB assay; type: functional; conditions: BT-549, 24 h; how it was run: as §3
# SF-268 = experiment: Cytotoxicity against human SF268 cells after 24 hrs by SRB assay; type: cell-based; conditions: sf-268, 24 h; how it was run: as §1
# T47D = experiment: Cytotoxicity against human T47D cells after 24 hrs by SRB assay; type: cell-based; how it was run: as §5
# U-251 = experiment: Cytotoxicity against human U251 cells after 24 hrs by SRB assay; type: functional; conditions: U-251, 24 h; how it was run: as §2
# 786-0 = experiment: Cytotoxicity against human 786-0 cells after 24 hrs by SRB assay; type: cell-based; conditions: 786-0, 24 h; how it was run: as §1
# OVCAR-4 [6] = experiment: (§7) Cytotoxicity against human OVCAR4 cells after 24 hrs by SRB assay; type: cell-based; conditions: ovcar-4, 24 h; how it was run: as §1
# OVCAR-4 [7] = experiment: as §7; type: functional; conditions: OVCAR-4, 24 h; how it was run: as §3
smiles,measurement,setting,value
O=C(/C=C/c1cc2ccccc2[nH]c1=O)c1ccc(O)cc1,LC50,ACHN,34 µM
same,GI50,SNB-19,4.59 µM
same,TGI,SNB-19,18 µM
same,GI50,OVCAR-8,3.23 µM
same,TGI,OVCAR-8,21.1 µM
same,LC50,MDA-MB-435 [1],> 100 µM
same,LC50,A549,89.9 µM
same,LC50,OVCAR-3,35 µM
same,LC50,[2],> 100 µM
same,GI50,SNB-75,9.3 µM
same,TGI,SNB-75,23 µM
same,GI50,SF-539,2.55 µM
same,TGI,SF-539,8.64 µM
same,LC50,SN12C,> 100 µM
same,GI50,MDA-MB-468,2.12 µM
same,TGI,MDA-MB-468,5.3 µM
same,GI50,SR,1.66 µM
same,GI50,NCI-H23,3.18 µM
same,TGI,NCI-H23,20 µM
same,LC50,HOP-92,> 100 µM
same,LC50,SW-620,> 100 µM
same,LC50,DU-145,38 µM
same,GI50,HT-29,3.61 µM
same,TGI,HT-29,12.1 µM
same,LC50,SK-MEL-2 [3],48.3 µM
same,GI50,MDA-MB-231,2.31 µM
same,TGI,MDA-MB-231,15 µM
same,GI50,NCI-H460,2.39 µM
same,TGI,NCI-H460,6.87 µM
same,LC50,MOLT-4,> 100 µM
same,GI50,OVCAR-5,3.2 µM
same,TGI,OVCAR-5,12.8 µM
same,GI50,KM12,1.89 µM
same,TGI,KM12,4.5 µM
same,LC50,RXF 393,6.33 µM
same,LC50,SK-MEL-5,37.3 µM
same,GI50,SF-295,7.04 µM
same,TGI,SF-295,44 µM
same,LC50,CCRF-CEM,> 100 µM
same,GI50,SK-MEL-2 [4],4.13 µM
same,TGI,SK-MEL-2 [4],13.6 µM
same,GI50,MDA-MB-435 [5],2.94 µM
same,TGI,MDA-MB-435 [5],16.8 µM
same,GI50,BT-549,1.95 µM
same,TGI,BT-549,5.35 µM
same,LC50,SF-268,> 100 µM
same,LC50,T47D,79.6 µM
same,GI50,U-251,2.6 µM
same,TGI,U-251,10.9 µM
O=C(/C=C/c1cc2ccccc2[nH]c1=O)c1ccc(Cl)cc1,LC50,ACHN,90.6 µM
same,GI50,SNB-19,5.11 µM
same,TGI,SNB-19,> 100 µM
same,GI50,OVCAR-8,4.93 µM
same,TGI,OVCAR-8,21.2 µM
same,LC50,MDA-MB-435 [1],> 100 µM
same,LC50,A549,> 100 µM
same,LC50,OVCAR-3,> 100 µM
same,LC50,[2],> 100 µM
same,GI50,SNB-75,6.21 µM
same,TGI,SNB-75,48.8 µM
same,GI50,SF-539,2.07 µM
same,TGI,SF-539,8.02 µM
same,LC50,SN12C,> 100 µM
same,GI50,MDA-MB-468,2.96 µM
same,TGI,MDA-MB-468,9.88 µM
same,GI50,SR,1.71 µM
same,TGI,SR,19.1 µM
same,GI50,NCI-H23,5.37 µM
same,TGI,NCI-H23,93.3 µM
same,LC50,HOP-92,> 100 µM
same,LC50,SW-620,56.6 µM
same,LC50,DU-145,> 100 µM
same,GI50,HT-29,3.84 µM
same,TGI,HT-29,22.5 µM
same,LC50,SK-MEL-2 [3],72.6 µM
same,LC50,786-0,> 100 µM
same,GI50,MDA-MB-231,6.16 µM
same,TGI,MDA-MB-231,28.3 µM
same,GI50,NCI-H460,3.99 µM
same,TGI,NCI-H460,18.9 µM
same,LC50,MOLT-4,> 100 µM
same,GI50,OVCAR-5,12.7 µM
same,TGI,OVCAR-5,97 µM
same,GI50,KM12,3.23 µM
same,TGI,KM12,16.3 µM
same,LC50,OVCAR-4 [6],> 100 µM
same,LC50,RXF 393,> 100 µM
same,LC50,SK-MEL-5,> 100 µM
same,GI50,SF-295,4.57 µM
same,TGI,SF-295,38.3 µM
same,LC50,CCRF-CEM,> 100 µM
same,GI50,SK-MEL-2 [4],8.55 µM
same,TGI,SK-MEL-2 [4],25.7 µM
same,GI50,MDA-MB-435 [5],2.83 µM
same,TGI,MDA-MB-435 [5],13.1 µM
same,GI50,BT-549,3.86 µM
same,TGI,BT-549,17.1 µM
same,LC50,SF-268,> 100 µM
same,LC50,T47D,> 100 µM
same,GI50,OVCAR-4 [7],1.67 µM
same,TGI,OVCAR-4 [7],> 100 µM
same,GI50,U-251,2.52 µM
same,TGI,U-251,11.4 µM
